B1: Osa-1-4 twister ribozyme (parent)
chain: CCGCCUAACACUGCCAAUGCCGGUCCCAAGCCCGGAUAAAAGUGGAGGGGGCGG

Variants of: B1
Test: self-cleavage, relative activity (ratio to wild type); higher = more cleavage; co-transcriptional
Procedure, shortened: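 For each read, cleavage status was taken from whether upstream sequence was present. The reads came from an Oryza sativa twister ribozyme of 54 nucleotides, whose DNA template was synthesised with 97 % wild-type base and 1 % of each other base at the 48 positions downstream of the cleavage site. The template was transcribed in vitro at 37 °C for 2 h with co-transcriptional self-cleavage, and the RNA was reverse-transcribed using a template-switching oligonucleotide, PCR-amplified and deep-sequenced. Relative activity is the fraction cleaved normalised to wild type.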

Row | Variant | self-cleavage
1 | A38C A39G | 0.96
2 | A38C A39U | 0.96
3 | A38C A40C | 0.09
4 | A38C A40G | 0.84
5 | A38C A40U | 0.6
6 | A38C A41C | 0.91
7 | A38C A41G | 0.69
8 | A38C A41U | 1
9 | A38C A46C | 0.04
10 | A38C A46G | 0.06
11 | A38C A46U | 0.07
12 | A38C C9A | 0.37
13 | A38C C9G | 0.83
14 | A38C C9U | 0.78
15 | A38C C11A | 0.74
16 | A38C C11G | 0.5
17 | A38C C11U | 0.92
18 | A38C C14A | 0.09
19 | A38C C14G | 0.08
20 | A38C C14U | 0.4
21 | A38C C15A | 0.31
22 | A38C C15G | 0.11
23 | A38C C15U | 0.57
24 | A38C C20A | 0.86

Row | Variant | self-cleavage
25 | A38C C20G | 0.09
26 | A38C C20U | 0.95
27 | A38C C21A | 0.27
28 | A38C C21G | 0.07
29 | A38C C21U | 0.92
30 | A38C C25A | 0.07
31 | A38C C25G | 0.06
32 | A38C C25U | 0.88
33 | A38C C26A | 0.07
34 | A38C C26G | 0.08
35 | A38C C26U | 0.94
36 | A38C C27A | 0.18
37 | A38C C27G | 0.06
38 | A38C C27U | 0.18
39 | A38C C31A | 0.04
40 | A38C C31G | 0.09
41 | A38C C31U | 0.89
42 | A38C C32A | 0.09
43 | A38C C32G | 0.09
44 | A38C C32U | 0.13
45 | A38C C33A | 0.1
46 | A38C C33G | 0.05
47 | A38C C33U | 0.79
48 | A38C C52A | 1

Row | Variant | self-cleavage
49 | A38C C52G | 1.03
50 | A38C C52U | 1.03
51 | A38C G13A | 0.07
52 | A38C G13C | 0.03
53 | A38C G13U | 0.03
54 | A38C G19A | 0.64
55 | A38C G19C | 0.07
56 | A38C G19U | 0.33
57 | A38C G22A | 1.04
58 | A38C G22C | 0.09
59 | A38C G22U | 0.87
60 | A38C G23A | 0.1
61 | A38C G23C | 0.04
62 | A38C G23U | 0.07
63 | A38C G30A | 0.05
64 | A38C G30C | 0.05
65 | A38C G30U | 0.03
66 | A38C G34A | 0.85
67 | A38C G34C | 0.38
68 | A38C G34U | 0.67
69 | A38C G35A | 0.84
70 | A38C G35C | 0.36
71 | A38C G35U | 0.86
72 | A38C G42A | 0.35

Row | Variant | self-cleavage
73 | A38C G42C | 0.12
74 | A38C G42U | 0.07
75 | A38C G44A | 0.99
76 | A38C G44C | 0.97
77 | A38C G44U | 0.93
78 | A38C G45A | 0.32
79 | A38C G45C | 0.05
80 | A38C G45U | 0.1
81 | A38C G47A | 0.19
82 | A38C G47C | 0.08
83 | A38C G47U | 0.22
84 | A38C G48A | 0.09
85 | A38C G48C | 0.08
86 | A38C G48U | 0.07
87 | A38C G49A | 0.1
88 | A38C G49C | 0.06
89 | A38C G49U | 0.1
90 | A38C G50A | 0.75
91 | A38C G50C | 1.01
92 | A38C G50U | 1.04
93 | A38C G51A | 0.69
94 | A38C G51C | 0.09
95 | A38C G51U | 0.37
96 | A38C G53A | 0.84

Row | Variant | self-cleavage
97 | A38C G53C | 0.08
98 | A38C G53U | 0.24
99 | A38C G54A | 0.96
100 | A38C G54C | 0.93
101 | A38C G54U | 0.94
102 | A38C U12A | 0.92
103 | A38C U12C | 0.38
104 | A38C U12G | 0.29
105 | A38C U18A | 0.98
106 | A38C U18C | 0.99
107 | A38C U18G | 0.81
108 | A38C U24A | 0.16
109 | A38C U24C | 0.26
110 | A38C U24G | 0.04
111 | A38C U37A | 1.05
112 | A38C U37C | 1
113 | A38C U37G | 0.99
114 | A38C U43A | 0.88
115 | A38C U43C | 0.38
116 | A38C U43G | 0.34
117 | A38G | 1.01
118 | A38G A7C | 0.06
119 | A38G A7G | 0.31
120 | A38G A7U | 0.08

Row | Variant | self-cleavage
121 | A38G A8C | 0.07
122 | A38G A8G | 0.55
123 | A38G A8U | 0.27
124 | A38G A39C | 0.97
125 | A38G A39G | 0.4
126 | A38G A39U | 0.98
127 | A38G A40C | 0.07
128 | A38G A40G | 0.6
129 | A38G A40U | 0.32
130 | A38G A41C | 0.98
131 | A38G A41G | 0.75
132 | A38G A41U | 1.01
133 | A38G A46C | 0.08
134 | A38G A46G | 0.08
135 | A38G A46U | 0.07
136 | A38G C9A | 0.45
137 | A38G C9G | 0.88
138 | A38G C9U | 0.7
139 | A38G C11A | 0.8
140 | A38G C11G | 0.68
141 | A38G C11U | 0.94
142 | A38G C14A | 0.07
143 | A38G C14G | 0.13
144 | A38G C14U | 0.13

Row | Variant | self-cleavage
145 | A38G C15A | 0.33
146 | A38G C15G | 0.35
147 | A38G C15U | 0.47
148 | A38G C20A | 0.9
149 | A38G C20G | 0.19
150 | A38G C20U | 0.98
151 | A38G C21A | 0.78
152 | A38G C21G | 0.08
153 | A38G C21U | 1.01
154 | A38G C25A | 0.09
155 | A38G C25G | 0.11
156 | A38G C25U | 0.78
157 | A38G C26A | 0.06
158 | A38G C26G | 0.14
159 | A38G C26U | 0.85
160 | A38G C27A | 0.16
161 | A38G C27G | 0.09
162 | A38G C27U | 0.18
163 | A38G C31A | 0.03
164 | A38G C31G | 0.13
165 | A38G C31U | 0.73
166 | A38G C32A | 0.09
167 | A38G C32G | 0.18
